# Only some compounds are listed: those with a hit (about 2.3% of all), similar ones and a draw of the others.
# TCR-CD3 inh: inhibitors of human TCR-CD3 interaction, primary screen, biochemical, fluorescence, TAMRA-labeled TCR probe. AID 651800, 2012. T-cell receptor (TCR). 360,000 tested, 0.37% active. inhibition, % at 9.4 µM; in the data active means inhibition above about 19%;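 further: recombinant mutant TCR 2C K166C tagged with TAMRA read by polarization; 0% = receptor in buffer alone and 100% = receptor with positive control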
# mABHD4 FP: ABHD4 inhibitors, primary screen, biochemical, fluorescence polarization, mouse. inhibition, % at 8.92 µM. AID 720543, 2013. purified mABHD4, FP-Rh probe fluorescence polarization. 370,000 tested, 0.54% active. (Lyso)-N-acylphosphatidylethanolamine lipase (Mus musculus), Q8VD66;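 active means inhibition exceeding the mean over every tested compound plus 3 SD, cut at about 30% in these data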;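 further: 0% = plate median of compound wells and 100% = S159A mutant with DMSO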
# Target sequence (Q8VD66 whole entry, looked up): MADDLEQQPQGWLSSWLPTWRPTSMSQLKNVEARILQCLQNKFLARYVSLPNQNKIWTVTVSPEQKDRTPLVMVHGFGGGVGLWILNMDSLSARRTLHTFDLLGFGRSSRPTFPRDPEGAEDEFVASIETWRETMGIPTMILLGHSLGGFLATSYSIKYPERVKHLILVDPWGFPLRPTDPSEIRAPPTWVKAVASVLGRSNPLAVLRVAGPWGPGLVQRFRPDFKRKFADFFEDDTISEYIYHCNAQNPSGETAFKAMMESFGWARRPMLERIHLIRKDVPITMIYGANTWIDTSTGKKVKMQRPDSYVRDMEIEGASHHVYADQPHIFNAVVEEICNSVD
#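 assay system = mABHD4 protein | compound dosing = single nominal dose of 8.92 µM, 0.89% DMSO final | read-out basis = percent inhibition of probe binding, normalized to plate controls | schedule = Enzyme–compound pre-incubation 45 min, then probe 60 min, both 25 °C | detection = fluorescence polarization, excitation 525 nm, emission 598 nm, BODIPY TMR filters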
# SIAE primary: human SIAE inhibitors, primary screen, biochemical, fluorescence polarization, FP-Rh probe, 1536-well HTS; Sialate O-acetylesterase (Homo sapiens), Q9HAT2; SIAE FP-Rh probe binding; inhibition, % at 9.66 µM; 370,000 tested, 0.69% active; AID 1053197, 2014;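 active means inhibition above a cutoff: mean of compounds within the control limits plus 3 SD of those, cut at about 17% in these data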;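 further: 0% = plate median of compound wells and 100% = probe without SIAE protein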
# pPAFAH inh: pPAFAH enzyme inhibitors, primary screen, biochemical, fluorescence polarization, human; Platelet-activating factor acetylhydrolase (Homo sapiens), Q13093; recombinant pPAFAH, FP-rhodamine probe fluorescence polarization; 330,000 tested, 1.5% active; inhibition, % at 3.39 µM;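 active means inhibition above the mean inhibition across the screen plus 3 SD, cut at about 25% in these data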;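 further: inhibitors block binding of the rhodamine activity-based probe so polarization drops; 0% = enzyme with DMSO and 100% = wells lacking pPAFAH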
# HTRA1 inhibitor: HTRA1 serine protease inhibitors, primary screen, biochemical, fluorescence polarization, HTS; Q92743; recombinant HTRA1, FP-rhodamine activity-based probe; inhibition, % at 5.96 µM; 340,000 tested, 0.5% active; in the data active means inhibition above about 36%;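 further: 0% = enzyme with DMSO and 100% = wells lacking enzyme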
# pPAFAH confirm: pPAFAH (PLA2G7) enzyme inhibitors, confirmation, biochemical, fluorescence polarization, human | 2,300 tested, 72% active | shares compounds with pPAFAH inh | recombinant pPAFAH, FP-Rh probe fluorescence polarization | inhibition, % at 3.39 µM | AID 463230, 2010;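 active means mean inhibition of the triplicate above the hit cutoff set for the earlier primary screen, cut at about 25% in these data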;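 further: 0% = enzyme with DMSO and 100% = wells lacking pPAFAH enzyme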
# Active calls of the source: *; . = no result shown.
SMILES,TCR-CD3 inh,mABHD4 FP,SIAE primary,pPAFAH inh,HTRA1 inhibitor,pPAFAH confirm
COc1ccc(CC(=O)OCC(=O)c2ccc(OC)c(OC)c2)cc1,1,2,5,2,-5,.
O=C1c2ccc(-c3ccc(F)cc3OCc3ccccc3)cc2S(=O)(=O)c2cccc(C(=O)N3CCCC3)c21,.,.,.,46*,-4,45*
Cc1ccc(S(=O)(=O)N2[C@@H](c3ccc(C(C)(C)C)cc3)C(C(=O)O)=CC[C@H]2c2ccc3c(c2)OCO3)cc1,-2,16,-1,58*,-61,17
N#Cc1cccc(C(=O)C(=O)N2CCN(C(=O)OCc3ccccc3)CC2)c1,-1,-2,-4,.,.,.
Cc1ccc(-c2[nH]c(-c3ccc(C(=O)O)cc3)nc2-c2ccccc2)cc1,7,11,4,31*,-15,.
Cc1sc2ncnc(SCc3ccc(C(=O)O)cc3)c2c1C,7,-8,-1,-2,5,.
CCCCNC(=O)c1nc(C2CCN(S(=O)(=O)c3ccc(Cl)cc3)CC2)oc1-c1ccccc1,4,0,-3,.,.,.
CC1CCCN(CC(=O)Nc2ccc(S(=O)(=O)N3CCCCC3)cc2)C1 (stereo not drawn),0,4,1,-3,-1,.
COc1ccccc1-n1c(=S)[nH]c2c(sc(=S)n2-c2ccccc2)c1=O,1,-5,-3,3,-5,.
Cc1cccc(NS(=O)(=O)c2ccc(C)c(C(=O)OCC(=O)Nc3cc(C)on3)c2)c1,1,-8,-13,68*,-71,62*
O=[N+]([O-])c1cc(/C=N\Nc2ccccn2)ccc1Cl,10,9,16,-1,6,.
N#Cc1c(-c2cccc(Br)c2)cc(-c2ccco2)[nH]c1=O,0,11,0,45*,15,32*
COc1ccc2[nH]c(=O)c(CN(C3CCCCC3)C(c3nnnn3Cc3ccco3)C(C)C)cc2c1 (stereo not drawn),.,.,.,36*,-21,28*
COc1ccc(NC(=S)N=Nc2c(O)[nH]c3ccccc23)cc1,-2,13,6,10,6,.
S=c1[nH]nc(C2COc3ccccc3O2)o1 (stereo not drawn),4,4,3,44*,0,5
O=C(/C=C/c1ccco1)NC(=S)Nc1ccc(C(=O)O)cc1,11,26,2,39*,12,7
Cc1ccccc1NC(=O)CSc1n[nH]c(-c2ccco2)n1,-6,7,-6,1,4,.
COC(=O)[C@H](C(C)C)N(CCc1cn(Cc2ccc(C)cc2)nn1)S(=O)(=O)c1ccc(F)cc1Br,.,1,2,.,.,.
COc1ccc(C(=O)Oc2c(CN3CCOCC3)cc(Cl)c3cccnc23)cc1OC,7,6,10,-4,.,.
CCCC[C@H]1C2CC(OC(=O)Nc3ccccc3OC)C(C2)[C@H]2CCCCN21 (stereo partly drawn),.,-5,2,.,.,.
CN1C(C(=O)NCc2ccco2)=CC(c2ccc(F)cc2)=NS1(=O)=O,2,-9,3,67*,-8,10
COc1ccc(NS(=O)(=O)c2ccc(O)c(NC(=O)c3cc4c(C)nn(-c5ccc(F)cc5)c4s3)c2)cc1,.,.,.,36*,-12,29*
C[C@H]1Cn2nnc(-c3ccccc3)c2Cn2c3ccccc3c(=O)n21,.,-5,2,.,.,.
COc1ccc(-n2ncc3c(=O)n(CC(=O)NC(C)C)cnc32)cc1,3,5,6,36*,5,2
CCOC(=O)[C@]12CCCC=C1N(CCC1=CCCCC1)C(=O)[C@H](CC(=O)NCc1cccc3ccccc13)C2,3,1,-4,.,.,.
SMILES,TCR-CD3 inh,mABHD4 FP,SIAE primary,pPAFAH inh,HTRA1 inhibitor,pPAFAH confirm
Cc1ccc2c(CC(=O)NCC3COc4ccccc4O3)coc2c1 (stereo not drawn),6,-4,6,37*,-17,7
Nn1c(SCC(=O)N2CCOCC2)nnc1-c1n[nH]c2c1CCC2,.,6,1,.,.,.
CCN(CC)C(=O)C1c2ccccc2Oc2ccccc21,8,5,4,39*,7,-1
O=C(N/N=C/c1ccccc1)c1ccc(-c2ccccc2)cc1,1,-2,0,69*,-9,6
O=C(Nc1ccc(N2CCOCC2)cc1)Nc1ccc2nc(-c3ccco3)c(-c3ccco3)nc2c1,-1,20,9,45*,30,14
CC(C)=CCC/C(C)=C/CNC(=O)C[C@H]1C[C@H](C(=O)N(C(C)C)C(C)C)[C@@]2(C)c3[nH]c4cc(CCC(=O)N(C)C)ccc4c3CCN2C1=O,12,1,-3,68*,-10,59*
CCCCOCCCNC(=O)C[C@H]1C[C@@]2(C(=O)OC)C(=C[C@H](C(C)C)O[C@@H]2C2CC2)N(Cc2ccccc2)C1=O,-5,4,2,.,.,.
C=CCN(c1nc(C)cc(OC)n1)S(=O)(=O)c1ccccc1,10,-1,5,4,-1,.
O=[N+]([O-])c1c(Nc2ccccc2O)ccc2nonc12,-4,0,-1,-2,-1,.
Cc1ccc(CNC2=NCCCCC2)n1C,0,-1,1,53*,7,3
CC1=Nc2nc(N3CCCCCC3)c(C#N)c3c4c(nc(c23)N1)N(c1ccc2ccccc2c1)C(=O)C4,.,.,.,59*,4,22
N#Cc1ccsc1NC(=O)CSc1nnc(-c2ccccc2)o1,0,0,0,34*,-4,.
N=C1SC(c2ccccc2)C(=O)N1c1ncc(Cc2ccccc2)s1 (stereo not drawn),1,-3,-14,39*,-6,44*
COc1ccc(NS(=O)(=O)c2ccc(N/N=C(\C)c3ccncc3)c([N+](=O)[O-])c2)cc1,1,-8,14,57*,-2,55*
Cc1cccc(OCC(=O)Nc2ccc(N3CCN(C(=O)c4ccccc4)CC3)cc2)c1C,3,1,11,8,-3,.
Cc1cc(C(=O)O)ccc1N/C=C1\CCCC(C)C1=O (stereo not drawn),-3,4,5,-2,0,.
Cc1ccc(-c2nnc3n2N=C(c2ccc4ccccc4c2)CS3)cc1,.,-1,-6,.,.,.
c1ccc(CNc2c3ccccc3nc3ccccc23)cc1,-3,-7,-3,1,1,.
O=C(CN1C(=O)/C(=C/c2ccco2)SC1=S)Nc1ccc(C(=O)O)c(O)c1,-2,-22,-22,41*,-17,14
CCOc1ccc(NS(=O)(=O)c2ccc3[nH]c(=O)oc3c2)cc1,-9,-1,5,55*,-2,52*
CC(C)=CCC/C(C)=C/CNC(=O)C[C@H]1C[C@H](C(=O)N2CCCCC2)[C@@]2(C)c3[nH]c4cc(-c5ccco5)ccc4c3CCN2C1=O,5,4,-3,41*,-13,23
